Reference: ChEMBL document CHEMBL1128288, “7-Azetidinylquinolones as antibacterial agents. 3. Synthesis, properties and structure-activity relationships of the stereoisomers containing a 7-(3-amino-2-methyl-1-azetidinyl) moiety” (J Med Chem, 1995)
≈ marks a conversion by molar mass, not a printed value.

Assays:
Bacillus subtilis = assay: In vitro antibacterial activity measured as minimum inhibitory concentration was evaluated on Bacillus subtilis ATCC 6633(Bs).; type: functional; conditions: Bacillus subtilis, ATCC 6633; read-out: MIC
Method in brief: (§1)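 Serial 2-fold agar dilution in Mueller Hinton medium, run side by side with reference quinolones. Inoculum 10^5 cfu/mL; compound range 0.007–16 µg/mL.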

Morganella morganii = assay: In vitro antibacterial activity measured as minimum inhibitory concentration was evaluated on morganella morganii ATCC 8019 (Mm).; type: functional; conditions: Morganella morganii, ATCC 8019; read-out: MIC; method in brief: as §1
Proteus vulgaris = assay: In vitro antibacterial activity measured as minimum inhibitory concentration was evaluated on proteus vulgaris ATCC 8427 (Pv).; type: functional; conditions: Proteus vulgaris, ATCC 8427; read-out: MIC; method in brief: as §1
[1] = Solubility in water was determined at 25 degrees Centigrade; type: physicochemical
Method in brief: (§2)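 Excess solid was shaken 24 h at 25 °C in water or in 0.05 M phosphate buffer pH 7.4, then filtered (0.22 µm) with the first portion discarded. The filtrate was diluted with 0.1 N HCl or NaOH and measured spectrophotometrically at the compound's absorbance maximum.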

[2] = Solubility at pH 7.4 buffer.; type: physicochemical; method in brief: as §2
Enterobacter cloacae = assay: In vitro antibacterial activity measured as minimum inhibitory concentration, was evaluated on Enterobacter cloacae ATCC 23355 (Ecl).; type: functional; conditions: Enterobacter cloacae, ATCC 23355; read-out: MIC
Escherichia coli [3] = assay: In vitro antibacterial activity measured as minimum inhibitory concentration, was evaluated on Escherichia coli ATCC 23559(Ec).; type: functional; conditions: Escherichia coli, ATCC 23559; read-out: MIC; method in brief: as §1
Enterococcus faecalis = assay: In vitro antibacterial activity measured as minimum inhibitory concentration was evaluated on Streptococcus faecalis ATCC 10541 (Sf).; type: functional; conditions: Enterococcus faecalis, ATCC 10541; read-out: MIC; method in brief: as §1
[4] = test system: Staphylococcus epidermidis; assay: In vitro antibacterial activity measured as minimum inhibitory concentration was evaluated on Staphylococcus epidermidis ATCC 155-1 (Se).; type: functional; conditions: Staphylococcus epidermidis, ATCC 155-1; read-out: MIC; method in brief: as §1
Bacillus cereus = assay: In vitro antibacterial activity measured as minimum inhibitory concentration was evaluated on Bacillus cereus ATCC 11778 (Bc).; type: functional; conditions: Bacillus cereus, ATCC 11778; read-out: MIC; method in brief: as §1
Klebsiella pneumoniae = assay: In vitro antibacterial activity measured as minimum inhibitory concentration was evaluated on klebsiella pneumoniae ATCC 10031 (Kp).; type: functional; conditions: Klebsiella pneumoniae, ATCC 10031; read-out: MIC
Method in brief: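 Serial 2-fold agar dilution in Mueller Hinton medium, run side by side with reference quinolones.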

Staphylococcus aureus [5] = assay: In vitro antibacterial activity measured as minimum inhibitory concentration was evaluated on Staphylococcus aureus ATCC 25178 (Sa).; type: functional; conditions: Staphylococcus aureus, ATCC 25178; read-out: MIC; method in brief: as §1
Pseudomonas aeruginosa [6] = assay: In vitro antibacterial activity measured as minimum inhibitory concentration was evaluated on Pseudomonas aeruginosa ATCC 10145 (Pa).; type: functional; conditions: Pseudomonas aeruginosa, ATCC 10145; read-out: MIC; method in brief: as §1
[7] = mouse, in vivo, po, 50 mg/kg
Staphylococcus aureus [8] = assay: In vivo efficacy as ED50 against Staphylococcus aureus HS-93 by oral administration in mice.; type: functional; conditions: Staphylococcus aureus, po; read-out: ED50
Method in brief: (§3)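 Mice, 4 groups of 10, infected intraperitoneally with slightly more than the LD100 of the organism. A single oral dose was given immediately after infection, with four doses (one per group) chosen from in vitro activity. Survival was scored after one week. ED50 (total dose, mg/kg, protecting 50%) was interpolated among group survival rates.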

Pseudomonas aeruginosa [9] = assay: In vivo efficacy as ED50 against Pseudomonas aeruginosa HS-116 by oral administration in mice.; type: functional; conditions: Pseudomonas aeruginosa, po; read-out: ED50; method in brief: as §3
Escherichia coli [10] = assay: In vivo efficacy as ED50 against Escherichia coli HM-42 by oral administration in mice.; type: functional; conditions: Escherichia coli, po; read-out: ED50; method in brief: as §3

| Structure (SMILES) | MIC (Bacillus subtilis) [µg/mL] | MIC (Morganella morganii) [µg/mL] | MIC (Proteus vulgaris) [µg/mL] | solubility [1] [µg/mL] | solubility [2] [µg/mL] | MIC (Enterobacter cloacae) [µg/mL] | MIC (Escherichia coli [3]) [µg/mL] | MIC (Enterococcus faecalis) [µg/mL] | MIC [4] [µg/mL] | MIC (Bacillus cereus) [µg/mL] | MIC (Klebsiella pneumoniae) [µg/mL] | MIC (Staphylococcus aureus [5]) [µg/mL] | MIC (Pseudomonas aeruginosa [6]) [µg/mL] | AUC [7] [ng·h/mL] | ED50 (Staphylococcus aureus [8]) [mg/kg] | ED50 (Pseudomonas aeruginosa [9]) [mg/kg] | ED50 (Escherichia coli [10]) [mg/kg] |
| --- | --- | --- | --- | --- | --- | --- | --- | --- | --- | --- | --- | --- | --- | --- | --- | --- | --- |
| CCC[C@H](N)C(=O)N[C@@H]1CN(c2cc3c(cc2F)c(=O)c(C(=O)O)cn3-c2ccc(F)cc2F)[C@H]1C | 0.25 (≈ 0.498 µM) | 4 (≈ 7.96 µM) | 8 (≈ 15.9 µM) | > 500 | > 500 | 1 (≈ 1.99 µM) | 0.5 (≈ 0.995 µM) | 4 (≈ 7.96 µM) | 0.5 (≈ 0.995 µM) | 0.5 (≈ 0.995 µM) | 0.25 (≈ 0.498 µM) | 0.5 (≈ 0.995 µM) | 16 (≈ 31.8 µM) |  |  |  |  |
| C[C@@H]1[C@@H](NC(=O)[C@@H](C)N)CN1c1nc2c(cc1F)c(=O)c(C(=O)O)cn2C1CC1 | 0.5 (≈ 1.24 µM) | 8 (≈ 19.8 µM) | 8 (≈ 19.8 µM) | > 500 | > 500 | 4 (≈ 9.92 µM) | 1 (≈ 2.48 µM) | 1 (≈ 2.48 µM) | 0.25 (≈ 0.62 µM) | 1 (≈ 2.48 µM) | 8 (≈ 19.8 µM) | 1 (≈ 2.48 µM) | 16 (≈ 39.7 µM) | 0 |  |  |  |
| C[C@H](N)C(=O)N[C@@H](C)C(=O)N[C@@H]1CN(c2nc3c(cc2F)c(=O)c(C(=O)O)cn3C2CC2)[C@H]1C | 1 (≈ 2.11 µM) | 4 (≈ 8.43 µM) | 8 (≈ 16.9 µM) | > 500 | > 500 | 2 (≈ 4.22 µM) | 2 (≈ 4.22 µM) | 16 (≈ 33.7 µM) | 8 (≈ 16.9 µM) | 16 (≈ 33.7 µM) | 8 (≈ 16.9 µM) | 4 (≈ 8.43 µM) | 16 (≈ 33.7 µM) | 19200 |  |  |  |
| C[C@H](N)C(=O)N[C@@H]1CN(c2cc3c(cc2F)c(=O)c(C(=O)O)cn3-c2ccc(F)cc2F)[C@H]1C | 0.5 (≈ 1.05 µM) | 4 (≈ 8.43 µM) | 16 (≈ 33.7 µM) | > 500 | > 500 | 2 (≈ 4.22 µM) | 1 (≈ 2.11 µM) | 8 (≈ 16.9 µM) | 16 (≈ 33.7 µM) | 1 (≈ 2.11 µM) | 2 (≈ 4.22 µM) | 1 (≈ 2.11 µM) | 8 (≈ 16.9 µM) |  |  |  |  |
| CC(C)C[C@H](N)C(=O)N[C@@H]1CN(c2nc3c(cc2F)c(=O)c(C(=O)O)cn3C2CC2)[C@H]1C | 0.12 (≈ 0.269 µM) | 0.25 (≈ 0.561 µM) | 0.25 (≈ 0.561 µM) | > 500 | > 500 | 0.12 (≈ 0.269 µM) | 0.06 (≈ 0.135 µM) | 2 (≈ 4.49 µM) | 0.25 (≈ 0.561 µM) | 0.12 (≈ 0.269 µM) | 0.06 (≈ 0.135 µM) | 0.25 (≈ 0.561 µM) | 8 (≈ 18 µM) | 24900 | 9.4 | 63 | 2 |

The remaining compounds from weak to strong by MIC (Bacillus subtilis), led by results:

| MIC (Bacillus subtilis) [µg/mL] | MIC (Morganella morganii) [µg/mL] | MIC (Proteus vulgaris) [µg/mL] | solubility [1] [µg/mL] | solubility [2] [µg/mL] | MIC (Enterobacter cloacae) [µg/mL] | MIC (Escherichia coli [3]) [µg/mL] | MIC (Enterococcus faecalis) [µg/mL] | MIC [4] [µg/mL] | MIC (Bacillus cereus) [µg/mL] | MIC (Klebsiella pneumoniae) [µg/mL] | MIC (Staphylococcus aureus [5]) [µg/mL] | MIC (Pseudomonas aeruginosa [6]) [µg/mL] | AUC [7] [ng·h/mL] | Structure (SMILES) | ED50 (Staphylococcus aureus [8]) [mg/kg] | ED50 (Pseudomonas aeruginosa [9]) [mg/kg] | ED50 (Escherichia coli [10]) [mg/kg] |
| --- | --- | --- | --- | --- | --- | --- | --- | --- | --- | --- | --- | --- | --- | --- | --- | --- | --- |
| 0.12 (≈ 0.297 µM) | 0.5 (≈ 1.24 µM) | 1 (≈ 2.48 µM) | > 500 | > 500 | 0.12 (≈ 0.297 µM) | 0.12 (≈ 0.297 µM) | 8 (≈ 19.8 µM) | 0.5 (≈ 1.24 µM) | 1 (≈ 2.48 µM) | 0.06 (≈ 0.149 µM) | 0.5 (≈ 1.24 µM) | 8 (≈ 19.8 µM) | 28800 | C[C@H](N)C(=O)N[C@@H]1CN(c2nc3c(cc2F)c(=O)c(C(=O)O)cn3C2CC2)[C@H]1C |  |  |  |
| 0.12 (≈ 0.297 µM) | 2 (≈ 4.96 µM) | 2 (≈ 4.96 µM) | 495 (≈ 1230 µM) | 386 (≈ 957 µM) | 0.25 (≈ 0.62 µM) | 0.25 (≈ 0.62 µM) | 1 (≈ 2.48 µM) | 1 (≈ 2.48 µM) | 0.5 (≈ 1.24 µM) | 0.5 (≈ 1.24 µM) | 0.25 (≈ 0.62 µM) | 8 (≈ 19.8 µM) | 400 | C[C@@H](N)C(=O)N[C@@H]1CN(c2nc3c(cc2F)c(=O)c(C(=O)O)cn3C2CC2)[C@H]1C |  |  |  |
| 0.06 (≈ 0.149 µM) |  |  | 8 (≈ 19.8 µM) | 5.9 (≈ 14.6 µM) |  | 0.06 (≈ 0.149 µM) |  |  |  | 0.06 (≈ 0.149 µM) |  | 1 (≈ 2.48 µM) | 28400 | C[C@H]1[C@H](N)CN1c1cc2c(cc1F)c(=O)c(C(=O)O)cn2-c1ccc(F)cc1F (single isomer, unassigned) [CETEFLOXACIN] | 7 | 64 | 4 |
| 0.015 (≈ 0.0451 µM) | 0.015 (≈ 0.0451 µM) |  | 23 (≈ 69.2 µM) | 16.5 (≈ 49.6 µM) | 0.015 (≈ 0.0451 µM) | 0.015 (≈ 0.0451 µM) | 0.12 (≈ 0.361 µM) | 0.06 (≈ 0.181 µM) | 0.015 (≈ 0.0451 µM) | 0.015 (≈ 0.0451 µM) | 0.06 (≈ 0.181 µM) | 0.12 (≈ 0.361 µM) | 19200 | C[C@H]1[C@H](N)CN1c1nc2c(cc1F)c(=O)c(C(=O)O)cn2C1CC1 (single isomer, unassigned) | 4.6 | 34 | 1 |
